According to ChEMBL document CHEMBL4715793 (J Med Chem, 2016):
The source made the active and inactive calls. The calls are words filed in the database; no cut-off is given here.

Assays:
[1] = Resistance ratio of EC50 for antiviral activity against HCV J6/JFH/JC1 harboring D168V mutant infected in human Huh7.5 cells to EC50 for antiviral activity against wild-type HCV J6/JFH/JC1 infected in human Huh7.5 cells; type: functional
Hepatitis C virus [2] = assay: Synergistic antiviral activity against HCV J6/JFH/JC1 infected in human HuH7.5 cells assessed as inhibition of viral protein levels at 6.25 uM in presence of sofosbuvir measured after 72 hrs by western blot analysis; type: functional, organism-based; settings: Hepacivirus hominis
Procedure, shortened: (§1)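 Huh7.5 cells infected with HCV (45 IU/cell) and simultaneously treated with compound (6.25 μM) alone, DAA alone, or both. […] Intracellular protein analysed by Western blot at 72 h. At least triplicate, mean ± SD, Student's t test.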

Hepatitis C virus [3] = assay: Antiviral activity against HCV J6/JFH/JC1 harboring A156T mutant infected in human Huh7.5 cells assessed as inhibition of viral replication measured after 72 hrs by qRT-PCR analysis; type: functional, organism-based, Hepacivirus hominis; settings: J6/JFH/JC1, Huh7.5, 72 h
[4] = Cytotoxicity against human Huh7.5 cells assessed as reduction in cell viability incubated for 72 hrs by MTT assay; type: cell-based
Procedure, shortened: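 Huh7.5 cells seeded at 3 × 10^4/cm2, grown 24 h, then exposed to compound for 72 h. Viability read by MTT assay. CC50 by Reed & Muench method, mean ± SD from three independent experiments.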

Hepatitis C virus [5] = assay: Antiviral activity against HCV subgenomic replicon harboring I377-3'del.S infected in human GS4.3 cells assessed as inhibition of viral replication at 0.23 to 18.52 uM after 72 hrs by qRT-PCR analysis; type: functional, organism-based; settings: Hepacivirus hominis, Liver, dose 0.23-18.52 µM
Procedure, shortened: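 GS4.3 cells (Huh7 carrying HCV subgenomic replicon I377-3′del.S) seeded at 3 × 10^4/cm2, after 24 h treated with compound or solvent control. After 72 h intracellular RNA extracted and replicon RNA measured by qRT-PCR. Cytotoxicity checked by MTT at 72 h.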

Hepacivirus hominis [6] = assay: Inhibition of HCV NS3/4a protease
Hepacivirus hominis [7] = assay: Inhibition of HCV NS5A
Hepatitis C virus [8] = assay: Synergistic antiviral activity against HCV J6/JFH/JC1 infected in human HuH7.5 cells assessed as inhibition of viral protein levels at 6.25 uM in presence of daclatasvir measured after 72 hrs by western blot analysis; type: functional, organism-based; settings: Hepacivirus hominis; procedure, shortened: as §1
Hepatitis C virus [9] = assay: Synergistic antiviral activity against HCV J6/JFH/JC1 infected in human HuH7.5 cells assessed as combination index measured after 72 hrs in presence of simeprevir by Chou-Talalay method; type: functional, Hepacivirus hominis
Hepatitis C virus [10] = assay: Antiviral activity against HCV J6/JFH/JC1 harboring S282T mutant infected in human Huh7.5 cells assessed as inhibition of viral replication measured after 72 hrs by qRT-PCR analysis; type: functional, organism-based, Hepacivirus hominis; settings: J6/JFH/JC1, Huh7.5, 72 h

SMILES: COc1cc(/C=C/c2ccccc2)c(C(=O)O)c(O)c1CC=C(C)C
- Ratio EC50 [1]: 1.3
- Activity (Hepatitis C virus [2]): Active
- EC50 (Hepatitis C virus [3]): 6.44 µM
- CC50 at 72 h [4]: 91 µM
- Activity (Hepatitis C virus [5]): inactive
- inhibition (Hepacivirus hominis [6]): inactive
- inhibition (Hepacivirus hominis [7]): inactive
- Activity (Hepatitis C virus [8]): Active
- CI (Hepatitis C virus [9]): 0.953
- EC50 (Hepatitis C virus [10]): 8.59 µM
